Results as given in ChEMBL document CHEMBL6083216, “Rational design and in vitro testing of new urease inhibitors to prevent urinary catheter blockage” (RSC Med Chem, 2024).

How the values were obtained:
[1] = Inhibition of Proteus mirabilis B4 urease activity using urea as substrate incubated for 30 mins by absorbance based assay
Method in brief: (§1)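 Berthelot ammonia assay with whole-cell P. mirabilis B4, grown overnight in LB at 37 °C, pelleted and resuspended in PBS (0.004 mg mL−1 in phosphate buffer). Cells incubated with compound (10-fold dilutions) and 50 mM urea for 30 min at 37 °C. Phenol/nitroprusside and NaOH/hypochlorite reagents added, 30 min at 37 °C, A636 read. Activity normalised to controls; IC50 by non-linear regression; n = 6.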

Proteus mirabilis [2] = experiment: Potency index, ratio of acetohydroxamic acid IC50 to test compound IC50 for inhibition of Proteus mirabilis B4 urease activity using urea as substrate incubated for 30 mins by absorbance based assay; method in brief: as §1
Proteus mirabilis [3] = experiment: Antibacterial activity against Proteus mirabilis assessed as inhibition of bacterial growth incubated for 18 hrs by absorbance based plate reader analysis; assay type: functional, organism-based
Method in brief: (§2)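 Broth microdilution in LB: compound in sterile water with 5% (v/v) DMSO, two-fold serial dilutions; subculture at 1 × 10^6 CFU mL−1 added. 37 °C for 18 h, shaken 10 s before each OD600 reading taken at intervals. MIC read visually at 18 h and from growth curves as lowest concentration inhibiting growth. Wells with broth only and with bacteria only as controls.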

Escherichia coli = experiment: Antibacterial activity against Escherichia coli NSM59 assessed as inhibition of bacterial growth incubated for 18 hrs by absorbance based plate reader analysis; assay type: functional, organism-based; method in brief: as §2
[4] = Hemolytic activity in human erythrocytes at 0.080 to 5 mM incubated for 1 hrs by absorbance based assay; assay type: toxicity, cell-based; conditions: erythrocyte, 5000 µM, dose 0.08-5 mM
Method in brief: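 Pooled heparinised whole blood from three donors; erythrocytes washed three times in saline and diluted to 1% (v/v). Incubated with compound (5–0.08 mM, serial dilution of a 10 mM stock with 1% DMSO in PBS) for 1 h at 37 °C with rotation. Saline and 1% triton as controls. Supernatant absorbance read at 404 nm; % haemolysis relative to lysed cells.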

HepG2 [5] = experiment: Cytotoxicity against human HepG2 cells assessed as effect on cell survival at 10 mM measured within 24 hrs by MTT assay; assay type: toxicity, cell-based; conditions: hepg2, 24 h, 10000 µM
Method in brief: (§3)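 HepG2 cells in complete DMEM at 37 °C, 5% CO2, seeded at 1 × 10^4 cells per well. Compounds diluted serially from 10 mM with 1% DMSO in DMEM; 24 h exposure. MTT (1 mg mL−1) for 60 min at 37 °C, dissolved in isopropanol, absorbance read at 590 nm (reference 620 nm). % survival relative to untreated cells; three biological repeats.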

HepG2 [6] = experiment: Cytotoxicity against human HepG2 cells assessed as effect on cell survival at <1.25 mM measured for 24 hrs by MTT assay; assay type: toxicity, cell-based; conditions: hepg2, 24 h, 1250 µM; method in brief: as §3

| Compound | IC50 [1] | Ratio IC50 (Proteus mirabilis [2]) | Activity (Proteus mirabilis [3]) | Activity (Escherichia coli) | Activity [4] | Activity (HepG2 [5]) | Activity (HepG2 [6]) |
| --- | --- | --- | --- | --- | --- | --- | --- |
| NC(=S)NCc1ccccc1 | 2.27 10^-5mol/dm3 | 1.61 | – | – | – | – | – |
| S=C(NCc1cccnc1)NCc1cccnc1 | 1.4 10^-6mol/dm3 | 26.1 | Moderate_effect | Moderate_effect | Non-toxic | Toxic | Non-toxic |
| CC(=O)NO [ACETOHYDROXAMIC ACID] | 3.66 10^-5mol/dm3 | – | Moderate_effect | Moderate_effect | Non-toxic | Toxic | Non-toxic |
| NC(=S)Nc1ccccc1 [PHENYLTHIOUREA] | 9.66 10^-6mol/dm3 | 0.002 | – | – | – | – | – |
| O=c1c(O)c(-c2ccc(O)c(O)c2)oc2cc(O)cc(O)c12 [QUERCETIN] | 8.66 10^-7mol/dm3 | 0.001 | – | – | – | – | – |
